Results taken from ChEMBL document CHEMBL1240506, “Identification and development of novel inhibitors of Toxoplasma gondii enoyl reductase” (J Med Chem, 2010).
≈ marks a conversion by molar mass, not a printed value. Calls of active or inactive are those of the source. The rule behind the calls is not given here.

Assays:
[1] = biological target: T1, Enoyl-acyl carrier reductase (Toxoplasma gondii, UniProt Q6UCJ9); assay: Inhibition of Toxoplasma gondii enoyl reductase
T1 sequence (Q6UCJ9 whole entry): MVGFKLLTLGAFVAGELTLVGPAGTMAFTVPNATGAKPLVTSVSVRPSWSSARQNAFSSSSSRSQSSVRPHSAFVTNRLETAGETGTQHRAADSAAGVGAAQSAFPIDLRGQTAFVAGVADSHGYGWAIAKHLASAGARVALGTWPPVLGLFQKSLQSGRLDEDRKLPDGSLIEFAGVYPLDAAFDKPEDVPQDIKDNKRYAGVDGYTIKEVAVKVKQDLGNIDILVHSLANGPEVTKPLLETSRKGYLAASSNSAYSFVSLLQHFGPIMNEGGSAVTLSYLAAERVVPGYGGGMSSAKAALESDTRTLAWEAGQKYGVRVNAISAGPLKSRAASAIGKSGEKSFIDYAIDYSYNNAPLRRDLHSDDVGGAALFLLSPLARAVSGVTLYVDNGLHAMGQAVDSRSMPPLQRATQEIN
Procedure, shortened: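 Recombinant TgENR (20 nM) was assayed in 100 mM Na/K phosphate pH 7.5, 150 mM NaCl and 100 μM NADH. Compounds were added in DMSO (2% final), and reactions were started at 25°C with 100 μM crotonyl-CoA. NADH consumption was followed at 340 nm.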

Toxoplasma gondii [2] = assay: Antiparasitic activity against Toxoplasma gondii infected in HFF after 24 hrs by [3H]uracil incorporation assay; type: functional
Procedure, shortened: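 Human foreskin fibroblasts were infected with T. gondii tachyzoites and given 1 h to invade before inhibitors were added. Cultures ran 3 days, then 3H-uracil was added for a further day. Parasite growth was read as uracil incorporation by liquid scintillation counting. MIC50 and MIC90 are the concentrations giving 50% and 90% growth inhibition. There were 6 replicate samples per group.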

HFF [3] = assay: Toxicity to HFF at highest concentration; type: cell-based; details: human
Procedure, shortened: (§1)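 Host-cell toxicity was tested on non-confluent fibroblast monolayers by 3H-thymidine incorporation, alongside visual inspection of monolayer integrity. Testing ran simultaneously with the parasite inhibition assay, and the highest concentration tested was scored.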

[4] = Metabolic stability in human liver microsome assessed as compound remaining after 60 mins; type: ADME; details: liver microsomes, read-out: INH
Procedure, shortened: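 Compounds were incubated with pooled human liver microsomes for 60 minutes, and the percentage of parent compound remaining was measured.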

HFF [5] = assay: Toxicity to HFF; type: cell-based; details: human; procedure, shortened: as §1
Toxoplasma gondii [6] = assay: Antiparasitic activity against Toxoplasma gondii RH infected in ip dosed CD1 mouse; type: functional, organism-based
Procedure, shortened: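 CD1 mice were infected intraperitoneally with 2000 RH (Type 1) parasites, a lethal inoculum. Inhibitors were given intraperitoneally at 10mg/kg. Read-outs were peritoneal parasite burden by microscopy at day 5 and survival up to day 5 post-infection. There were 6 mice per group.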

CYP2C9 = CYP2C9 (Homo sapiens, UniProt P11712); assay: Inhibition of CYP2C9 at 10 uM; type: ADME
CYP2C9, sequence (P11712 whole entry): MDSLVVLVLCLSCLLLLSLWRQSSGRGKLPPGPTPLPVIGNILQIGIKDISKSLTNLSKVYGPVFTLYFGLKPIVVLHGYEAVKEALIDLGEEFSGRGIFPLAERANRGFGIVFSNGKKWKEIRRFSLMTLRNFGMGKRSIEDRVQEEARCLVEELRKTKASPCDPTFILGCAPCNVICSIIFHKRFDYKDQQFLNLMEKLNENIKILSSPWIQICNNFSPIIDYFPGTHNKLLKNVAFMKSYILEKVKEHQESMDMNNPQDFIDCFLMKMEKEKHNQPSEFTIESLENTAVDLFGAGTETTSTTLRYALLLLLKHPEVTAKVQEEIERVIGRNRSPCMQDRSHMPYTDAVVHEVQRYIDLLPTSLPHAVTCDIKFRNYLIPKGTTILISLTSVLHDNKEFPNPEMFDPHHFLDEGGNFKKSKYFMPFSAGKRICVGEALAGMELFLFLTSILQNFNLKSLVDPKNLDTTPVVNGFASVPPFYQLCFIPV
Procedure, shortened: (§2)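 Inhibition was measured against recombinant CYP450 isozymes 2C9, 2D6 and 3A4, each with compound at 10μM, and reported as percent inhibition.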

CYP2D6 = CYP2D6 (Homo sapiens, UniProt P10635); assay: Inhibition of CYP2D6 at 10 uM; type: ADME; procedure, shortened: as §2
CYP2D6, sequence (P10635 whole entry): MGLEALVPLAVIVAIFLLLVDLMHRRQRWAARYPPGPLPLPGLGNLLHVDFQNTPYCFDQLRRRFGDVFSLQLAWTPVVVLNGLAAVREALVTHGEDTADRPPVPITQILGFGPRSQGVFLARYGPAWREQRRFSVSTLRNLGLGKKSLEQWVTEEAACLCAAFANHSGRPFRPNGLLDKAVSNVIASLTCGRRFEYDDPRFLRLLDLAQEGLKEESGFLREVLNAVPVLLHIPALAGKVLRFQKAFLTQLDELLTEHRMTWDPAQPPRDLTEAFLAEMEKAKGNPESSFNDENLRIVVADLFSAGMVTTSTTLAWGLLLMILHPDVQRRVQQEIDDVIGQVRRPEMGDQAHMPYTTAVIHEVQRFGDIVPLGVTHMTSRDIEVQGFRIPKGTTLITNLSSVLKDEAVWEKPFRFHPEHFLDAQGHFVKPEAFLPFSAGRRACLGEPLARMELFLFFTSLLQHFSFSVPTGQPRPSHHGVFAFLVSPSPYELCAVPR

CYP3A4 = CYP3A4 (Homo sapiens, UniProt P08684); assay: Inhibition of CYP3A4 at 10 uM; type: ADME; procedure, shortened: as §2
CYP3A4, sequence (P08684 whole entry): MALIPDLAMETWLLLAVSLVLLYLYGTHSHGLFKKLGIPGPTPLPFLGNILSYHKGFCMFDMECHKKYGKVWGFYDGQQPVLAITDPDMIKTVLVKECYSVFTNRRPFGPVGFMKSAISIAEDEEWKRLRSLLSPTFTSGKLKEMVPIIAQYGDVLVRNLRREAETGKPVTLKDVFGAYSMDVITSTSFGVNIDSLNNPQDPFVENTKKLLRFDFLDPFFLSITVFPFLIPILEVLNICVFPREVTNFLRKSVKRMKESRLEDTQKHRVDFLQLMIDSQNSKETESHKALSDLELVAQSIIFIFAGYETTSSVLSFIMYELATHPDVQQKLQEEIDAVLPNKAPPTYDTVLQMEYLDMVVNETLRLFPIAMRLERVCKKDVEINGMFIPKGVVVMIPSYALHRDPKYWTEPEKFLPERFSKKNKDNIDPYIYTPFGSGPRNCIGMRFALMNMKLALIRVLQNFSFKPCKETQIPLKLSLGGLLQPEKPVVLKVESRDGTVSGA

Structure (SMILES)	IC50 [1]	MIC50 (Toxoplasma gondii [2])	MIC90 (Toxoplasma gondii [2])	Activity (HFF [3])	remaining at 1 h [4]	Activity (HFF [5])	Activity (Toxoplasma gondii [6])	inhibition at 10 µM (CYP2C9)	inhibition at 10 µM (CYP2D6)	inhibition at 10 µM (CYP3A4)
CCCc1cc(O)c(Oc2ccc(C(N)=O)cc2)c(O)c1	280 nM	20 µM (≈ 5.75 µg/mL)	> 24 µM	Non-toxic	–	–	–	–	–	–
O=[N+]([O-])c1ccc(Oc2ccc(Cl)cc2O)c(Cl)c1	–	4 µM (≈ 1.2 µg/mL)	6 µM (≈ 1.8 µg/mL)	Non-toxic	51.2%	4 µM	Active	> 85%	< 22%	< 22%
CCCc1ccc(Oc2ccc([N+](=O)[O-])cc2)c(O)c1	< 20 nM	6 µM (≈ 1.64 µg/mL)	> 6 µM	Non-toxic	–	> 6 µM	–	–	–	–
CC(=O)Nc1ccccc1Oc1ccc(Cl)cc1O	–	> 24 µM	> 24 µM	–	–	–	–	–	–	–
Nc1ncccc1C(=O)Nc1cc(Cl)ccc1Oc1ccccc1	> 20000 nM	17 µM (≈ 5.78 µg/mL)	24 µM (≈ 8.15 µg/mL)	Non-toxic	–	–	–	–	–	–
CCCc1ccc(Oc2ccc([N+](=O)[O-])cc2[N+](=O)[O-])c(O)c1	< 20 nM	2 µM (≈ 0.637 µg/mL)	6 µM (≈ 1.91 µg/mL)	Non-toxic	–	< 1.5 µM	–	–	–	–
Oc1cc(Cl)ccc1Oc1cnccn1	–	> 6 µM	> 6 µM	Non-toxic	–	> 6 µM	–	–	–	–
O=c1[nH]c2ccccc2n1S(=O)(=O)c1ccc([N+](=O)[O-])cc1	–	> 24 µM	> 24 µM	–	–	–	–	–	–	–
COc1ccc(NC(=O)COc2ccc([N+](=O)[O-])cc2)cc1	–	23 µM (≈ 6.95 µg/mL)	> 24 µM	–	–	–	–	–	–	–
CC(=O)Nc1ccc(Oc2ccc(Cl)cc2O)cc1	–	> 24 µM	> 24 µM	–	–	–	–	–	–	–
O=c1[nH]c2ccccc2n1-c1ccc([N+](=O)[O-])c(Cl)c1	–	> 24 µM	> 24 µM	–	–	–	–	–	–	–
COc1ccc(COc2ccn(Cc3ccccc3Cl)c(=O)c2)cc1	> 20000 nM	17 µM (≈ 6.05 µg/mL)	23 µM (≈ 8.18 µg/mL)	Non-toxic	–	–	–	–	–	–
CCCc1ccc(Oc2cccc(Cl)c2)c(O)c1	–	> 6 µM	> 6 µM	Non-toxic	–	> 6 µM	–	–	–	–
O=c1cc(OCc2ccccc2)ccn1Cc1ccc([N+](=O)[O-])cc1Cl	> 20000 nM	3 µM (≈ 1.11 µg/mL)	15 µM (≈ 5.56 µg/mL)	Non-toxic	–	–	–	–	–	–
CCCc1ccc(Oc2cccc(B(O)O)c2)c(O)c1	174 nM	5 µM (≈ 1.36 µg/mL)	6 µM (≈ 1.63 µg/mL)	Non-toxic	–	> 6 µM	–	–	–	–
C/C=C/C=C/C(=O)Nc1ccc(Oc2ccc(Cl)cc2Cl)c(O)c1	2000 nM	14 µM (≈ 5.1 µg/mL)	22 µM (≈ 8.01 µg/mL)	Non-toxic	–	–	–	–	–	–
CCCc1cc(O)c(Oc2ccc(C(=O)O)cc2Cl)c(O)c1	–	> 24 µM	> 24 µM	Non-toxic	–	–	–	–	–	–
Nc1ccc(Nc2ccccc2)c(N)c1	–	> 6 µM	> 6 µM	Non-toxic	–	< 1.5 µM	–	–	–	–
COc1ccc(NC(=O)/C=C/c2ccc(N)nc2)cc1	–	> 6 µM	> 6 µM	Non-toxic	–	> 6 µM	–	–	–	–
CC(=O)Nc1ccc(/C=C/C(=O)N(C)Cc2cc3ccccc3n2C)cn1	–	> 6 µM	> 6 µM	Non-toxic	–	> 6 µM	–	–	–	–
Oc1cc(Cl)ccc1Oc1ccc(-c2ccccc2)cc1	–	6 µM (≈ 1.78 µg/mL)	20 µM (≈ 5.94 µg/mL)	Non-toxic	–	–	–	–	–	–
Oc1ccc(Oc2ccccc2)c(O)c1	–	> 6 µM	> 6 µM	Non-toxic	–	6 µM	–	–	–	–
Oc1cc(Cl)ccc1Oc1ccc(Cl)cc1Cl [TRICLOSAN]	–	5 µM (≈ 1.45 µg/mL)	> 6 µM	–	–	> 6 µM	–	–	–	–
CCCc1ccc(Oc2ccc([N+](=O)[O-])cc2Cl)c(O)c1	< 20 nM	4 µM (≈ 1.23 µg/mL)	6 µM (≈ 1.85 µg/mL)	Non-toxic	–	1.5 µM	–	–	–	–
CCCc1ccc(Oc2cccc([N+](=O)[O-])c2)c(O)c1	–	> 6 µM	> 6 µM	Non-toxic	–	6 µM	–	–	–	–
Oc1ccc(Oc2ccc(Cl)cc2O)cc1	–	> 6 µM	> 6 µM	Non-toxic	–	> 6 µM	–	–	–	–
